Source: publication PMC4756412 (Journal of pharmaceutical sciences, 2016)
“Also recorded” adds a separate entry of the source. Bridge positions count the residues as written; N and C are the ends. Peptide text beside a SMILES is read from it.

Assays:
[1] = Peptide stability in rat plasma; format: in vitro ADME; details: rat plasma (NaHeparin)
Method in brief: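 Test compound in DMSO was spiked into heparinised rat plasma (final DMSO 0.6%) and shaken at 50 rpm at 37 °C for up to 8 or 72 h, about 2–3 half-lives. Samples were deproteinised with ACN:H₂O:EtOAc (6:1:1) and centrifuged at 17226 g. Remaining peptide was quantified by LC-MS/MS against a peptide internal standard, and half-life was calculated.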

MDCK-II cell monolayers [2] = experiment: Direct junction modulation of intact MDCK cell monolayers; format: cell-based, canine; details: peptide 1.0 mM, Ca2+-sufficient buffer, 7- and 8-h time points
Method in brief: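 MDCK-II cells were seeded at 75,000 cells/well on 0.4 μm polyester Transwell membranes and grown 5–8 days, with starting TEER of 280–320 ohm.cm². Monolayers were washed in HBSS (25 mM glucose, 2 mM CaCl₂, 0.75 mM MgSO₄, 10 mM HEPES), with no Ca²⁺-free step. They were then exposed apically and basolaterally to test compound (1.0 mM) or none, and TEER was read hourly for 6–8 h by voltohmmeter.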

MDCK-II cell monolayers [3] = experiment: Inhibition of junction resealing in MDCK cell monolayers; format: cell-based, canine; details: peptide 1.0 mM apical and basolateral, TEER, 5- and 6-h time points
blood-brain barrier [4] = experiment: MRI of Gd-DTPA brain deposition after i.v. peptide; format: in vivo, Balb/c mice
blood-brain barrier [5] = experiment: NIRF imaging of IRdye800cw-PEG and R800 brain deposition; format: in vivo, mice; details: 0.01 mmol/kg peptide i.v., ex vivo brain-to-plasma fluorescence ratio
Method in brief: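 Mice received test compound 0.010 mmol/kg or PBS i.v. After 5 min, IRDye 800CW PEG (~25 kDa, 0.01 μmol/kg) and R800 (P-gp substrate, 0.032 μmol/kg) were given i.v. Mice were killed by cardiac perfusion of 10% formaldehyde 20 min after treatment. Brains were imaged ex vivo by near-infrared scanner, and ROI fluorescence per unit tissue was divided by fluorescence per μL blood at the same time point.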

blood-brain barrier [6] = experiment: In-situ rat brain perfusion, 14C-mannitol brain delivery; format: in vivo, Sprague-Dawley rats; details: peptide 1.0 mM, 240-s perfusion, then 240-s 14C-mannitol
Method in brief: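 Sprague-Dawley rats were anaesthetised i.p. with ketamine 100 mg/kg plus xylazine 5 mg/kg. Perfusion via a left common carotid cannula at 5.0 mL/min began right after cardiac puncture: 20-s saline, 240-s test compound (1.0 mM) or vehicle, 240-s ¹⁴C-mannitol, then 5-s saline wash. Perfusate was filter-sterilised and oxygenated (95% air/5% CO₂, 37 °C). Rectal temperature was held at 36.5 ± 0.5 °C.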

blood-brain barrier [7] = details: completely reversed by 4 h following treatment; cited from earlier work
[8] = 0.01 mmol/kg i.v., AUC over 42 min, posterior, midbrain, anterior
[9] = 0.001, 0.0032, 0.01 mmol/kg i.v., 42-min session

Compound | half-life [1] [min] | lowering of TEER of intact monolayers compared to HBSS (MDCK-II cell monolayers [2]) | inhibition of junction resealing compared to HBSS (MDCK-II cell monolayers [3]) | Gd-DTPA enhancement after 1-h peptide pretreatment (blood-brain barrier [4]; [8]) | Gd-DTPA enhancement after 2-h peptide pretreatment (blood-brain barrier [4]; [8]) | maximum enhancement of Gd-DTPA compared to background at 0 time point (blood-brain barrier [4]; 0.010 mmol/kg i.v., posterior region, Gd-DTPA 0.4 mmol/kg, 42-min MRI session) | duration of BBB modulation (Gd-DTPA) (blood-brain barrier [4]; 0.01 mmol/kg i.v., various pretreatment times, MRI) [h] | AUC of Gd-DTPA deposition vs vehicle, anterior region (blood-brain barrier [4]; [9]) | AUC of Gd-DTPA deposition vs vehicle, midbrain (blood-brain barrier [4]; [9]) | AUC of Gd-DTPA deposition vs vehicle, posterior region (blood-brain barrier [4]; [9]) | increase in brain delivery of Gd-DTPA (blood-brain barrier [4]; following peptide treatment) | brain deposition of IRdye800cw-PEG, 5-min pretreatment (blood-brain barrier [5]) | passage of 14C-mannitol into rat brain compared to vehicle (blood-brain barrier [6]) | duration for which BBB modulation was observed (blood-brain barrier [7]) [h]
CC(=O)N[C@@H](CO)C(=O)N[C@@H](Cc1c[nH]cn1)C(=O)N[C@@H](C)C(=O)N[C@H](C(=O)N[C@@H](C)C(=O)N[C@@H](CO)C(N)=O)C(C)C [HAV4] (Ac-SHAVAS-NH2) | 144 | lowered the TEER values significantly | significantly inhibited the resealing; also recorded: inhibited the junction resealing | did not produce any Gd-DTPA enhancement | did not produce any Gd-DTPA enhancement | up to fivefold | < 1 | significantly higher than those of the vehicle group at all peptide doses examined | only treatment with 0.01 mmol/kg showed significant enhancement compared to vehicle | significantly higher than those of the vehicle group at all peptide doses examined | 3-4 fold | higher than in saline-treated controls | significantly enhanced | 
Ac-CDTPPVC-NH2 (disulfide 1-7 (inferred); SMILES CC(=O)N[C@H]1CSSC[C@@H](C(N)=O)NC(=O)[C@H](C(C)C)NC(=O)[C@@H]2CCCN2C(=O)[C@@H]2CCCN2C(=O)[C@H]([C@@H](C)O)NC(=O)[C@H](CC(=O)O)NC1=O) [ADTC5] |  |  |  |  |  |  |  |  |  |  |  |  |  | 2
